Source: ChEMBL document CHEMBL1123030, “N-(Aminoalkyl)imide antineoplastic agents. Synthesis and biological activity” (J Med Chem, 1985)
Calls of active or inactive are those of the source. No cut-off for these calls is given here.

How the values were obtained:
Homo sapiens [1] = species on record: Homo sapiens; test: Compound was tested for cytotoxic activity against human colon adenocarcinoma in vitro; assay type: functional
Mus musculus [2] = test: Compound was evaluated for inhibitory activity in vivo against P388 leukemia cells in mice at a dose of 6.25 mg/kg upon intraperitoneal administration; assay type: functional
Outline: (§1)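 Tumor source was ascites fluid implanted into BDF₁ mice. Tumor inoculation and drug dosing were both intraperitoneal, given once daily for 5 days (q1d × 5). Screening and data interpretation followed the general NCI protocol.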

Mus musculus [3] = test: Compound was evaluated for inhibitory activity against B-16 melanoma in mice at a dose of 1.56 mg/kg upon intraperitoneal administration; assay type: functional
Mus musculus [4] = test: Compound was evaluated for inhibitory activity against B-16 melanoma in mice at a dose of 12.5 mg/kg upon intraperitoneal administration; assay type: functional
Mus musculus [5] = test: Compound was evaluated for inhibitory activity against B-16 melanoma in mice at a dose of 25 mg/kg upon intraperitoneal administration; assay type: functional
Mus musculus [6] = test: Compound was evaluated for inhibitory activity against B-16 melanoma in mice at a dose of 3.13 mg/kg upon intraperitoneal administration; assay type: functional
Mus musculus [7] = test: Compound was evaluated for inhibitory activity against B-16 melanoma in mice at a dose of 6.25 mg/kg upon intraperitoneal administration; assay type: functional
P388 [8] = test: Inhibitory activity in vivo against P388 leukemia cells in mice at a dose of 12.5 mg/kg upon intraperitoneal administration; assay type: functional, Mus musculus; outline: as §1
P388 [9] = test: Inhibitory activity in vivo against P388 leukemia cells in mice at a dose of 25 mg/kg upon intraperitoneal administration; assay type: functional, Mus musculus; outline: as §1
Mus musculus [10] = test: Compound was evaluated for inhibitory activity in vivo against P388 leukemia cells in mice at a dose of 8 mg/kg upon intraperitoneal administration; assay type: functional; outline: as §1
Mus musculus [11] = test: Compound was evaluated for inhibitory activity in vivo against P388 leukemia cells in mice at a dose of 4 mg/kg upon intraperitoneal administration; assay type: functional; outline: as §1
Mus musculus [12] = test: Compound was evaluated for inhibitory activity in vivo against P388 leukemia cells in mice at a dose of 16 mg/kg upon intraperitoneal administration; assay type: functional; outline: as §1
Mus musculus [13] = test: Compound was evaluated for inhibitory activity in vivo against P388 leukemia cells in mice at a dose of 2 mg/kg upon intraperitoneal administration; assay type: functional; outline: as §1
Homo sapiens [14] = species on record: Homo sapiens; test: Compound was tested for cytotoxic activity against human colon adenocarcinoma in vitro; IA means inactive; assay type: functional
L1210 [15] = test: Cytotoxic activity against L1210 leukemia in vitro.; assay type: functional, Mus musculus
P388 [16] = test: Inhibitory activity in vivo against P388 leukemia cells in mice at a dose of 100 mg/kg upon intraperitoneal administration; assay type: functional, Mus musculus; outline: as §1
Mus musculus [17] = test: Compound was evaluated for inhibitory activity in vivo against P388 leukemia cells in mice at a dose of 200 mg/kg upon intraperitoneal administration; assay type: functional; outline: as §1
L1210 [18] = test: Compound was tested for cytotoxic activity against L1210 leukemia in vitro; IA means inactive; assay type: functional, cell-based; conditions: Mus musculus
P388 [19] = test: Inhibitory activity in vivo against P388 leukemia cells in mice at a dose of 50 mg/kg upon intraperitoneal administration; assay type: functional, Mus musculus; outline: as §1
[20] = Cytotoxic activity against human colon adenocarcinoma in vitro; assay type: functional
Mus musculus [21] = test: Compound was evaluated for inhibitory activity in vivo against P388 leukemia cells in mice at a dose of 60 mg/kg upon intraperitoneal administration; assay type: functional; outline: as §1
Mus musculus [22] = test: Compound was evaluated for inhibitory activity in vivo against P388 leukemia cells in mice at a dose of 30 mg/kg upon intraperitoneal administration; assay type: functional; outline: as §1
Mus musculus [23] = test: Compound was evaluated for inhibitory activity in vivo against P388 leukemia cells in mice at a dose of 15 mg/kg upon intraperitoneal administration; assay type: functional; outline: as §1
[24] = system: L1210 leukemia (Mus musculus); test: Compound was evaluated for inhibitory activity against L1210 leukemia in mice at a dose of 50 mg/kg upon intraperitoneal administration
Homo sapiens [25] = species on record: Homo sapiens; test: Compound was tested for cytotoxic activity against human colon adenocarcinoma in vitro; IA means Inactive; assay type: functional
Mus musculus [26] = test: Compound was evaluated for inhibitory activity in vivo against P388 leukemia cells in mice at a dose of 120 mg/kg upon intraperitoneal administration; assay type: functional; outline: as §1
Mus musculus [27] = test: Compound was evaluated for inhibitory activity in vivo against P388 leukemia cells in mice at a dose of 0.75 mg/kg upon intraperitoneal administration; assay type: functional; outline: as §1
Mus musculus [28] = test: Compound was evaluated for inhibitory activity in vivo against P388 leukemia cells in mice at a dose of 1.50 mg/kg upon intraperitoneal administration; assay type: functional; conditions: dose 1.5 mg/kg; outline: as §1
Mus musculus [29] = test: Compound was evaluated for inhibitory activity in vivo against P388 leukemia cells in mice at a dose of 1.56 mg/kg upon intraperitoneal administration; assay type: functional; outline: as §1
Mus musculus [30] = test: Compound was evaluated for inhibitory activity in vivo against P388 leukemia cells in mice at a dose of 3.00 mg/kg upon intraperitoneal administration; assay type: functional; outline: as §1
Mus musculus [31] = test: Compound was evaluated for inhibitory activity in vivo against P388 leukemia cells in mice at a dose of 3.12 mg/kg upon intraperitoneal administration; assay type: functional; outline: as §1
L1210 [32] = test: Compound was tested for cytotoxic activity against L1210 leukemia in vitro.; IA means Inactive; assay type: functional, cell-based; conditions: Mus musculus
Mus musculus [33] = test: Compound was evaluated for inhibitory activity in vivo against P388 leukemia cells in mice at a dose of 400 mg/kg upon intraperitoneal administration; assay type: functional; outline: as §1

In the case of `O=C1c2cccc3cc([N+](=O)[O-])cc(c23)C(=O)N1CCNCCO`, the Cytotoxic concentration (Homo sapiens [1]) is reported as 388 nM, the T/C (Mus musculus [2]) is reported as 137 and the T/C (Mus musculus [3]) is reported as 112. It also gave a T/C (Mus musculus [4]) of 219, a T/C (Mus musculus [5]) of 216 and a T/C (Mus musculus [6]) of 142. It also gave a T/C (Mus musculus [7]) of 174, a T/C (P388 [8]) of 151 and a T/C (P388 [9]) of 163.
Work on `CN(C)CCN1C(=O)c2cccc3cc(N)cc(c23)C1=O` [AMONAFIDE] yielded a T/C (Mus musculus [10]) of 144, a T/C (Mus musculus [11]) of 142 and a T/C (Mus musculus [12]) of 177. For the same compound, the T/C (Mus musculus [13]) was 135.
With `CN(C)CCN1C(=O)c2cccc3cc(O)cc(c23)C1=O` the Cytotoxic concentration (Homo sapiens [14]) was “inactive”, the Cytotoxic concentration (L1210 [15]) was 1.64 µM and the T/C (P388 [16]) was 115. It also gave a T/C (Mus musculus [17]) of 142.
For `COc1ccc2c3c(cccc13)C(=O)N(CCN(C)C)C2=O`, the Cytotoxic concentration (L1210 [18]) was “inactive”, the T/C (P388 [19]) was 109 and the T/C (P388 [16]) was 117. It also gave a T/C (Mus musculus [17]) of 133.
`CN(C)CCN1C(=O)c2cccc3c(Cl)ccc(c23)C1=O` showed a Cytotoxic concentration (L1210 [15]) of 1.01 µM, a T/C (P388 [19]) of 121 and a T/C (P388 [16]) of 120. The T/C (P388 [9]) was 105.
`Cl.Nc1cc2c3c(cc(N)cc3c1)C(=O)N(CCN1CCCCC1)C2=O` gave a Cytotoxic concentration [20] of 1270 nM, a Cytotoxic concentration (L1210 [15]) of 1.39 µM and a T/C (Mus musculus [21]) of 191. The T/C (P388 [8]) was 119, the T/C (Mus musculus [22]) was 142 and the T/C (Mus musculus [23]) was 136. For the same compound, the T/C [24] was 145.
For `Cl.O=C1c2cccc3cc([N+](=O)[O-])cc(c23)C(=O)N1CCN1CCOCC1`, the Cytotoxic concentration (L1210 [18]) was “inactive”, the T/C (P388 [19]) was 105 and the T/C (P388 [16]) was 183.
For `Cl.O=C1c2cc([N+](=O)[O-])cc3cc([N+](=O)[O-])cc(c23)C(=O)N1CCN1CCOCC1`, the Cytotoxic concentration [20] was 722 nM, the Cytotoxic concentration (L1210 [15]) was 1.13 µM and the T/C (P388 [19]) was 147. For the same compound, the T/C (P388 [8]) was 112 and the T/C (P388 [9]) was 131.
In the case of `Cl.O=C1c2cccc3cc([N+](=O)[O-])cc(c23)C(=O)N1CCN1CCCCC1`, the Cytotoxic concentration (L1210 [15]) is reported as 0.59 µM, the T/C (P388 [19]) is reported as 176 and the T/C (P388 [8]) is reported as 119. The T/C (P388 [9]) was 137.
With `O=C1OCCN1CCN1C(=O)c2cc([N+](=O)[O-])cc3cc([N+](=O)[O-])cc(c23)C1=O` the Cytotoxic concentration (Homo sapiens [25]) was “inactive”, the Cytotoxic concentration (L1210 [15]) was 2.02 µM and the T/C (Mus musculus [21]) was 109. It also gave a T/C (Mus musculus [26]) of 119.
Compound `CN(C)CCN1C(=O)c2cc([N+](=O)[O-])cc3cc([N+](=O)[O-])cc(c23)C1=O.Cl` has a Cytotoxic concentration [20] of 41.3 nM, a Cytotoxic concentration (L1210 [15]) of 0.0361 µM and a T/C (Mus musculus [27]) of 159. For the same compound, the T/C (Mus musculus [28]) was 167, the T/C (Mus musculus [29]) was 155 and the T/C (Mus musculus [30]) was 169. It also gave a T/C (Mus musculus [31]) of 167.
With `Cl.O=C1c2cccc3cccc(c23)C(=O)N1CCNCCO` the Cytotoxic concentration (L1210 [15]) was 2.05 µM, the T/C (P388 [19]) was 120 and the T/C (P388 [9]) was 102.
Work on `CN(C)CCN1C(=O)c2ccc3c4c(ccc(c24)C1=O)C(=O)N(CCN(C)C)C3=O` yielded a T/C (Mus musculus [2]) of 125 and a T/C (Mus musculus [31]) of 116.
In the case of `CN(C)CCN1C(=O)c2cccc3c(O)ccc(c23)C1=O.I`, the Cytotoxic concentration (L1210 [32]) is reported as “inactive”, the T/C (P388 [16]) is reported as 107 and the T/C (Mus musculus [33]) is reported as 120. It also gave a T/C (Mus musculus [17]) of 112.
In the case of `CCNCCN1C(=O)c2cccc3cc([N+](=O)[O-])cc(c23)C1=O.Cl`, the Cytotoxic concentration (L1210 [15]) is reported as 0.7 µM, the T/C (Mus musculus [2]) is reported as 123 and the T/C (P388 [8]) is reported as 129. The T/C (P388 [9]) was 162.
